Measurements from different studies.
Compare with care: the assays were run in different laboratories.
Read-out: microbial growth

Cc1cc(NS(=O)(=O)c2ccc(N)cc2)no1  MIC (Salmonella enterica; TYPHIMURIUM; 20 h, pH 5.5): 1020 µg/mL
O=C(Nc1ncc([N+](=O)[O-])s1)c1cccnc1F  MIC (Helicobacter pylori; broth dilution; 26695; 27 h): 3.7 µM
O=C1NC(=S)S/C1=C\c1ccc(-c2ccc(N(c3ccccc3)c3ccccc3)cc2)c2ccccc12  MIC (Bacillus cereus; broth dilution; ATCC10876): 1000 µg/mL
CC1(C)S[C@@H]2[C@H](NC(=O)[C@H](N)c3ccccc3)C(=O)N2[C@H]1C(=O)O  MIC (Salmonella enterica; F98, TYPHIMURIUM; 20 h, pH 7): 2 µg/mL
O=c1cc(-c2ccc(O)c(O)c2)oc2cc(O)cc(O)c12  MIC (Helicobacter pylori; broth dilution): 3.9 µg/mL
C[C@@H](O)[C@H]1C(=O)N2C(C(=O)O)=C(S[C@@H]3CN[C@H](C(=O)N(C)C)C3)[C@H](C)[C@H]12  MIC (Salmonella enterica; broth dilution; ENTERITIDIS; clinical isolate): ≤ 0.5 µg/mL
O=C(Nc1ncc([N+](=O)[O-])s1)c1ccncc1F  MIC (Helicobacter pylori; broth dilution; 26695; 27 h): 3.7 µM
O=C(O)c1cn(C2CC2)c2cc(N3CCNCC3)c(F)cc2c1=O  MIC (Bacillus cereus; broth dilution; ATCC10876): 0.12 µg/mL
CO/N=C(\C(=O)N[C@@H]1C(=O)N2C(C(=O)O)=C(CSC(=O)c3ccco3)CS[C@H]12)c1csc(N)n1  MIC (Salmonella enterica; 20 h, pH 7.2): 1 µg/mL
O=C1NC(=S)S/C1=C\c1ccc(-c2ccc(N(c3ccccc3)c3ccccc3)cc2)cc1  MIC (Bacillus cereus; broth dilution; ATCC10876): 1000 µg/mL
Oc1ccc(-c2nc(-c3ccc(Oc4ccc(C(F)(F)F)cc4)cc3)no2)cc1  MIC (Bacillus cereus; broth dilution; ATCC13061): 2 µg/mL
O=C1NC(=S)N/C1=C\c1ccc(-c2ccc(N(c3ccccc3)c3ccccc3)cc2)c2ccccc12  MIC (Bacillus cereus; broth dilution; ATCC10876): > 1000 µg/mL
COc1cc(-c2cc(=O)c3c(O)cc(O)cc3o2)ccc1O  MIC (Helicobacter pylori; broth dilution): 3.9 µg/mL
CCN1CCN(c2cc3c(cc2F)c(=O)c(C(=O)O)cn3C2CC2)CC1  MIC (Salmonella enterica; ENTERITIDIS; 20 h, pH 7.2): 0.0625 µg/mL
O=C(O)CN1C(=O)/C(=C/c2ccc(-c3ccc(N(c4ccccc4)c4ccccc4)cc3)cc2)SC1=S  MIC (Bacillus cereus; broth dilution; ATCC10876): 7.8 µg/mL
